Results taken from PubChem BioAssay.
Results filed as inconclusive are left out.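 The calls were made as follows, unless noted: active = growth inhibition above 25% in both replicates, a cutoff set 3 SD above the mean; inconclusive = above 25% in only one replicate; inactive = the rest.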

Assays:
[1] = OD615 S. cerevisiae growth inhibition, permissive medium, pilot counter-assay, permissive growth control for S. cerevisiae lifespan shortening project (AID 705); details: OD615, 24 h, at 10 µM, stronger effect = higher value
In short: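 System: S. cerevisiae with engineered DeaD lifespan system. Medium: SC raffinose/galactose permissive medium. Doses: single compound dose of 10 µM, 0.25% DMSO final. Schedule: 24 h exposure, 30 °C. Measured by: OD615 turbidity read. Read-out: growth inhibition.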

[2] = Restrictive medium S. cerevisiae growth inhibition, OD615, pilot screen of yeast lifespan reduction project, restrictive growth control (AID 706;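 active = growth inhibition above a set limit, 3 SD over mean compound inhibition, in both replicates, cut at about 43% in these data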;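 also: modified DeaD lifespan yeast strain shifted to restrictive glucose medium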); details: OD615, 48 h, at 10 µM, stronger effect = higher value
In short: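 Assay system – genetically modified Saccharomyces cerevisiae, DeaD replicative lifespan assay strain · Medium – CSMM-D glucose medium · Doses – 10 µM compound, 0.25% DMSO · Times – 4 h pre-incubation, 48 h exposure at 30 °C · Signal – optical density at 615 nm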

[3] = viability gain of MRP-1-high H69AR cells under doxorubicin, pilot screen, MRP-1 activator project, CellTiter-Glo, duplicate (AID 807;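 active = viability increase at or above a cutoff of the median across tested compounds plus 3 SD, cut at about 8.5% in these data, passing the limit was not always enough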;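 also: compound pretreatment 18-22 h then 72 h combined with doxorubicin; 0% = doxorubicin alone and 100% = vehicle without doxorubicin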); details: H69AR viability with doxorubicin, CellTiter-Glo luminescence; at 10 µM; stronger effect = higher value
[4] = growth suppression of beta-catenin knockout HCT116, pilot screen, human colon tumor cells (AID 823;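 active = cell viability at or below a set limit in both duplicate runs, the limit being the all-compound median minus 4 SD, cut at about 23% in these data, passing the limit was not always enough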;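 also: 0% = wells killed by 20 µM Hyamine and 100% = untreated DMSO cell wells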); details: CellTiter-Glo, 60 h, at 10 µM, stronger effect = lower value
[5] = growth suppression of PTEN-deleted HCT116, pilot screen, cell-based, HCT116 clonal line, CellTiter-Glo (AID 824;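 active = viability at or below 27.92% in each of two runs, the all-compound median minus 4 SD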;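 also: 0% = 20 µM Hyamine control and 100% = vehicle cell control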); details: 60 h, at 10 µM, stronger effect = lower value
[6] = inhibitors of the yeast RAM network, pilot screen, dse1pr::URA3 reporter, 5-FOA selection (AID 869;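 active = inhibition over a set limit, the all-compound mean plus 3 SD, in both replicate runs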;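 also: 0% = DMSO wells with no growth and 100% = 10 µM 1-NA-PP1 with full growth; RAM network block rescues cells from 5-FOA so hits raise OD615 growth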); details: S. cerevisiae dse1pr::URA3 5-FOA growth, OD615, 2 d; at 10 µM; stronger effect = higher value; strain carries analog-sensitive mutant Cbk1 kinase
[7] = RAM signaling pathway blockade in yeast – S. cerevisiae, Pdr1DBD-CYC8 efflux-inhibited sensitized strain, primary screen (AID 1298;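 active = RAM network inhibition above 8.4% in each of two replicates, 3 SD over the compound average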;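 also: 0% = DMSO untreated cells without growth and 100% = 10 µM 1-NA-PP1 full growth; higher means more yeast growth rescued from 5-FOA killing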); details: S. cerevisiae cbk1-as DSE1-URA3 strain, 5-FOA growth OD615, 2 d; at 50 µM; stronger effect = higher value

COc1ccc(OC)c(NC(=O)COC(=O)c2ccc(S(=O)(=O)N3CCOCC3)cc2)c1
inactive: growth inhibition [1] -3.99% | growth inhibition [2] 1.01% | viability increase [3] -1.17% | viability [4] 94.5% | viability [5] 91.9% | inhibition [6] 2.73% | RAM network inhibition [7] 5.32%

COc1ccc(C(c2sc3nc(C)nn3c2O)N2CCC(O)CC2)cc1OC (configuration not stated)
inactive: growth inhibition [1] 4.24% | growth inhibition [2] 0.32% | viability increase [3] -0.06% | viability [4] 106% | viability [5] 100% | inhibition [6] 1.38% | RAM network inhibition [7] 5.56%

Cc1ccc(-n2nnc3c(=O)n(CC(=O)N4CCOCC4)cnc32)cc1
inactive: growth inhibition [1] -0.37% | growth inhibition [2] 0.95% | viability increase [3] -1.94% | viability [4] 101% | viability [5] 94.2% | inhibition [6] 1.23% | RAM network inhibition [7] 3.05%

Nc1ccccc1-c1nnc(SCc2ccccc2F)[nH]c1=O
inactive: growth inhibition [1] -8.6% | growth inhibition [2] 6.34% | viability increase [3] 2.02% | viability [4] 95.9% | viability [5] 89.9% | inhibition [6] 0.695% | RAM network inhibition [7] 4.24%

CC1(C)C(C#N)=C(N)OC2=C1C(=O)CCC2
inactive: growth inhibition [1] -8.74% | growth inhibition [2] -5.87% | viability increase [3] -0.89% | viability [4] 96.3% | viability [5] 97.4% | inhibition [6] 2.41% | RAM network inhibition [7] 1.3%

COc1ccc(C(=O)Oc2ccc3c(c2)OCO3)cc1OC
inactive: growth inhibition [1] -6.54% | growth inhibition [2] -4.45% | viability increase [3] -0.06% | viability [4] 85.9% | viability [5] 100% | inhibition [6] 1.68% | RAM network inhibition [7] 3.32%

Cn1c(Cn2c(=O)sc3ccccc32)nnc1SCC(=O)NCc1ccco1
inactive: growth inhibition [1] 0.17% | growth inhibition [2] 8.09% | viability increase [3] -4.73% | viability [4] 109% | viability [5] 104% | inhibition [6] 1.93% | RAM network inhibition [7] 6.92%

COc1ccc(S(=O)(=O)Cc2ccc(C(=O)NC(C)C)o2)cc1
inactive: growth inhibition [1] -1.35% | growth inhibition [2] 0.215% | viability increase [3] 1.22% | viability [4] 108% | viability [5] 99.6% | inhibition [6] -0.2% | RAM network inhibition [7] 1.2%

Cc1[nH]c(C)c2c(=O)n(-c3ccccc3)ncc12
inactive: growth inhibition [1] -19.9% | growth inhibition [2] -17.5% | viability increase [3] 0.12% | viability [4] 101% | viability [5] 102% | inhibition [6] 1.31% | RAM network inhibition [7] 2.55%

O=C(NCCCN1CCCCC1)c1ccc2c(=O)n(CCc3ccccc3)c(=O)[nH]c2c1
inactive: growth inhibition [1] -7.09% | growth inhibition [2] -6.43% | viability increase [3] -3.27% | viability [4] 77.3% | viability [5] 83% | inhibition [6] 0.675% | RAM network inhibition [7] 8.53%

CC1=CS/C(=C(/C#N)C(=O)NCc2ccco2)N1c1ccccc1
inactive: growth inhibition [1] -0.435% | growth inhibition [2] -4.64% | viability increase [3] -2.99% | viability [4] 117% | viability [5] 97.6% | inhibition [6] 2.08% | RAM network inhibition [7] 1.49%

Cc1cc(NC(=O)COC(=O)c2ccc(F)c(S(=O)(=O)N3CCOCC3)c2)no1
inactive: growth inhibition [1] -13.5% | growth inhibition [2] -21.9% | viability increase [3] -1.16% | viability [4] 103% | viability [5] 96.8% | inhibition [6] 1.03% | RAM network inhibition [7] 3.16%

Cc1ccc(NC(=O)C2CCN(S(=O)(=O)c3cccc4cccnc34)CC2)nc1
inactive: growth inhibition [1] 2.12% | growth inhibition [2] -7.59% | viability increase [3] -2.71% | viability [4] 88.1% | viability [5] 87.2% | inhibition [6] -0.475% | RAM network inhibition [7] 3.26%

Cn1c(C(=O)Nc2ccc3c(c2)OCCO3)cc2c(=O)n(C)c3ccccc3c21
inactive: growth inhibition [1] -14.2% | growth inhibition [2] -2.83% | viability increase [3] -7.31% | viability [4] 72.5% | viability [5] 64.3% | inhibition [6] 1.94% | RAM network inhibition [7] 4.95%

COC(=O)c1ccc(-n2nnnc2SCC(=O)N2CCCCC2)cc1
inactive: growth inhibition [1] -8.57% | growth inhibition [2] -21.9% | viability increase [3] -3% | viability [4] 85.8% | viability [5] 86.1% | inhibition [6] 0.045% | RAM network inhibition [7] 1.64%

CNc1oc(-c2ccccc2)nc1C#N
inactive: growth inhibition [1] 1.34% | growth inhibition [2] 21.3% | viability increase [3] 2.14% | viability [4] 101% | viability [5] 102% | inhibition [6] -0.58% | RAM network inhibition [7] 5.84%
